Measured values from publication PMC9930943 (Asian Pacific Journal of Cancer Prevention : APJCP, 2022).
Like-named read-outs stand apart in the source and are kept apart here.

Tests used:
AGO1522 cells = experiment: MTT cell viability assay, AGO1522; type: cell-based, human; settings: for IC50: Homo sapiens, Skin fibroblast
Summary of the method: (§1)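 U-87MG (RPMI-1640, 7.5 × 10³ cells/well, 24 h attachment) and AGO1522 (low-glucose DMEM) grown with 10% FBS and pen/strep at 37°C, 5% CO₂. DMSO stocks diluted in medium to 3, 6.25, 12.5, 25, 50 and 100 µM, for 24 and 48 h. MTT 5 mg/ml for 4 h, formazan dissolved in DMSO, A570 nm. Viability relative to untreated cells; IC50 calculated. Triplicates, three experiments.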

U-87MG cells [1] = experiment: MTT cell viability assay, U-87MG; type: cell-based; settings: Homo sapiens
Summary of the method: as §1

[2] = tested on: intracellular ROS in U-87MG cells; experiment: Intracellular ROS assay with DCFH-DA probe; type: cell-based, human; settings: 11.91 M (so in the source), 12 hours, P < 0.01
Summary of the method: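 6 × 10⁵ U-87MG cells/well attached for 24 h, then given 11.91 µM for 12 h. Loaded with DCFH-DA (10 µM final) in serum-free medium for 30 min at 37°C in the dark and washed twice with RPMI 1640. DCF fluorescence of 1 × 10⁴ cells read on a fluorescence plate reader as RFU. Three independent experiments.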

U-87MG cells [3] = experiment: PI staining cell cycle analysis by flow cytometry; type: cell-based, human; settings: 11.91 µM, 24 hours
Summary of the method: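 6 × 10⁵ U-87MG cells/well attached for 24 h, then given 11.91 µM for 24 h. Detached with trypsin-EDTA at 37°C for 2 min, fixed in cold 70% ethanol for 1 h. Stained 30 min at RT in the dark in 1 ml 0.1% sodium citrate with 0.05 mg PI and 50 µg RNase. Sub-G1, G0/G1, S and G2/M percentages by flow cytometry.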

[4] = tested on: caspase-3 activity in U-87MG cells; experiment: Caspase-3/CPP32 fluorometric activity assay; type: cell-based, human; settings: 11.91 µM, 24 hours (method: 12 hours), P<0.01
[5] = 24 h, read-out: IC50 AGO1522 24 hours
[6] = 48 h, read-out: IC50 AGO1522 48 hours
[7] = 24 h, read-out: IC50 U-87MG 24 hours
[8] = 48 h, read-out: IC50 U-87MG 48 hours

| Compound | IC50 (AGO1522 cells; [5]) [µM] | IC50 (AGO1522 cells; [6]) [µM] | IC50 (U-87MG cells [1]; [7]) [µM] | IC50 (U-87MG cells [1]; [8]) [µM] | effects on normal skin cells of AGO1522 (AGO1522 cells; AGO1522 cells, in words) | level of ROS compared to unexposed cells [2] | cells in G1 (U-87MG cells [3]) [%] | caspase 3 activation compared to unexposed cells [4] |
| --- | --- | --- | --- | --- | --- | --- | --- | --- |
| CC(=O)O[C@H]1C(=O)[C@@]2(C)[C@H]([C@H](OC(=O)c3ccccc3)[C@]3(O)C[C@H](OC(=O)[C@H](O)[C@@H](NC(=O)c4ccccc4)c4ccccc4)C(C)=C1C3(C)C)[C@]1(OC(C)=O)CO[C@@H]1C[C@@H]2O [Paclitaxel, reference compound] | 42.9 ± 1.42 | 25.8 ± 1.09 | 17.4 ± 0.85 | 42.2 ± 0.78 | – | – | – | – |
| 5-(6-bromo-2-chloroquinolin-3-yl)-9a-hydroxy-8,8-dimethyl-4-nitro-2,3,5,5a,7,8,9,9a-octahydroimidazo[1,2-a]quinolin-6(1H)-one [5c] | – | – | – | – | minimal effects | significantly higher | 41 | significant increase |
| O=c1[nH]c(O)c(C2C([N+](=O)[O-])=C3NCCN3c3nc4cc(Cl)ccc4cc32)c(=O)[nH]1 (stereo not drawn) [5e, 5-(9-chloro-4-nitro-1,2,3,5-tetrahydrobenzo[g]imidazo[1,2-a] [1,8]naphthyridin-5-yl) -6-hydroxypyrimidine-2,4 (1H, 3H) -dione] | 43 ± 0.89 | 22.9 ± 0.95 | 22.6 ± 0.84 | 16.3 ± 1.03 | – | – | – | – |
